{"data": "Published values pooled from the literature", "note": "Protocols differ between the studies behind these lines."}
{"Structure (SMILES)": "Cl.N[C@H]1CCN(c2cc(C(=O)NCC(=O)O)ccc2NC(=O)c2cc(Br)c(Br)[nH]2)C1", "target or system": "Klebsiella aerogenes", "test": "microbial growth, broth dilution", "system": "ATCC13408", "quantity": "MIC", "result": "> 32 µg/mL"}
{"Structure (SMILES)": "Cc1cc(C)c(C#N)c(OCC(=O)c2ccccc2)n1", "target or system": "Leishmania infantum", "test": "parasite growth", "system": "mouse Macrophage", "conditions": "intracellular, amastigote", "quantity": "EC50", "result": "> 64 µM"}
{"Structure (SMILES)": "C=CC(=O)c1cccnc1Nc1cccc(C(F)(F)F)c1", "target or system": "U-87 MG", "test": "cell growth or viability, SRB", "conditions": "48 h", "quantity": "GI50", "result": "7.51 µM"}
{"Structure (SMILES)": "CNc1ccnc(SCC(=O)c2ccccc2)c1C#N", "target or system": "Leishmania infantum", "test": "parasite growth", "system": "mouse Macrophage", "conditions": "intracellular, amastigote", "quantity": "EC50", "result": "> 64 µM"}
{"Structure (SMILES)": "Cc1[nH]c(C(=O)Nc2ccc(C(=O)NCC(=O)O)cc2N2CCN(C(=O)OC(C)(C)C)CC2)c(Cl)c1Cl", "target or system": "Klebsiella aerogenes", "test": "microbial growth, broth dilution", "system": "ATCC13408", "quantity": "MIC", "result": "> 32 µg/mL"}
{"Structure (SMILES)": "C=CC(=O)c1cccnc1Nc1cc(C(F)(F)F)ccc1OCc1ccccc1", "target or system": "U-87 MG", "test": "cell growth or viability, SRB", "conditions": "48 h", "quantity": "GI50", "result": "9.65 µM"}
{"Structure (SMILES)": "Cc1[nH]c(C(=O)Nc2ccc(C(=O)NCC(=O)O)cc2N2CC[C@@H](N)C2)c(Cl)c1Cl.Cl", "target or system": "Klebsiella aerogenes", "test": "microbial growth, broth dilution", "system": "ATCC13408", "quantity": "MIC", "result": "> 32 µg/mL"}
{"Structure (SMILES)": "Cc1cc(C)c(C#N)c(SCC(=O)c2ccccc2C)n1", "target or system": "Leishmania infantum", "test": "parasite growth", "system": "mouse Macrophage", "conditions": "intracellular, amastigote", "quantity": "EC50", "result": "7.38 µM"}
{"Structure (SMILES)": "CC(=NNC(=O)COc1ccc2c(C)c(Cc3ccccc3)c(=O)oc2c1C)c1ccc(Br)cc1", "target or system": "HCT-116", "test": "cell growth or viability, MTT", "conditions": "0.2 µg/mL", "quantity": "viability", "result": "66%"}
{"Structure (SMILES)": "C=CC(=O)NC1CCN(c2ncc3ncnc(Nc4ccc(Oc5ccc6c(c5)ncn6C)c(C)c4)c3n2)CC1", "target or system": "EKVX", "test": "cell growth or viability", "quantity": "EC50", "result": "0.0025 µM"}
{"Structure (SMILES)": "Cc1cc(C)nc(SCC(=O)c2cccs2)n1", "target or system": "Leishmania infantum", "test": "parasite growth", "system": "mouse Macrophage", "conditions": "intracellular, amastigote", "quantity": "EC50", "result": "> 64 µM"}
{"Structure (SMILES)": "O=C(O)c1cccnc1Nc1cccc(C(F)(F)F)c1", "target or system": "U-87 MG", "test": "cell growth or viability, SRB", "conditions": "48 h", "quantity": "GI50", "result": "> 30 µM"}
